The EternaBench riboswitch data

Test system: MS2 coat protein
Experiment: apparent Kd, MS2 coat protein; higher = weaker binding; RNA-MaP array; FMN 200 µM where present
Procedure, shortened: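 Apparent Kd: the median of filtered binding-curve fits from single clusters. Designs were transcribed on Illumina sequencing-chip clusters by stalled E. coli RNA polymerase and titrated with SNAP-549-labelled MS2 coat protein from 0.7 or 1.5 nM, doubling to 3 µM, in 100 mM Tris-HCl pH 7.5, 80 mM KCl, 4 mM MgCl2, BSA, DTT, yeast tRNA and Tween-20. Each series ran without and then with constant ligand, and green signal was normalised to red-channel RNA signal and control-cluster median Fmax.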

[1] = designed as: OFF switch for flavin mononucleotide, no ligand
[2] = ligand present: flavin mononucleotide, designed as: OFF switch for flavin mononucleotide
[3] = designed as: ON switch for flavin mononucleotide, no ligand
[4] = ligand present: flavin mononucleotide, designed as: ON switch for flavin mononucleotide

Sequence	apparent Kd [1] [nM]	apparent Kd [2] [nM]	apparent Kd [3] [nM]	apparent Kd [4] [nM]
AUUGGUGGUGUAGGAUAUAACAGCAGCUGUGGUACCGUGUGUUAAGGACAUGAGGAUCACCCAUGUUAGAAGGACACUGUCCAG	436	75.8		
ACAUGAGGAUCACCCAUGUUCACAUAGGAUAUUGAUUAUAUUGGUUUUAGAAUAGUAAUUAACCUCAAGAAGGAUGCCAGUUCU			13.3	10
GGAUUAAUAGCCCACAUGAGGAUCACCCAUGUAGUAUUUUACAAGGAUAUGGUGGGACUUCGUGGCCAGAAGGUGUAAAGGAUC			451	397
GGUACCAUGUAGAAGGCAGAUCUGAUUCAGAUCUGAGGAUAUACAUGAGGAUCACCCAUGUAAAGGCACCGCACGAGAGUGCAA	32.4	108		
CUGGAAGUCGUAGGAUAUGGUGAUGUACAUGAGGAUCACCCAUGUCCGUCUUCUCUCACAAGAUGCCAGAAGGACGACUUCCGG			625	101
CUGUACUGAGGAUAUACAUGAGGAUCACCCAUGUGUUCGAUACUAGUGAGGUCGAUUAGUAGAAGGCAGUACAG	23	242		
GGAUCGAAAGUGAGGAUAUGCUGGUCCUUGGAUCAGCAGAAGGCACAUGAGGAUCACCCAUGUGAUUUCGAUCC	16.6	25		
UGCCACCGGGAGAAGGGCAUACGUGAGGUCCUACAUAGUCACAUGAGGAUCACCCAUGUAGAAAUGCAGGAUAUCUCGUAGCAG	6.93	13.4		
UCUAAUUAGUGAGGAUAUGCAUAAUUUAUAACUGCAGAAGGCACAAACCUCAAGACAUGAGGAUCACCCAUGUGGAAUAUAGAU	93.8	215		
GUGAGUGGUCAGGAUAUGCUGUACAAAAGUACAGCAGAAGGGACUACAUGAGGAUCACCCAUGUUUACUUCAUG	268	311		
AAAAAGUCAGGAUAUCGUAGAAAAAUAUAAAUAAGAAAGUACGAGAAGGGACAUGAGGAUCACCCAUGUAAAAA	33.1	36.9		
GGAUUUUACUAGUUUUCUAAACAUGAGGAUCACCCAUGUUUUUAGGAUAUCAGCGUGAAACACGCUGAGAAGGAAGAACAAUCC	15.7	18.2		
AGCGCGGUCCACUUGGACGCCUACGAGGAUAUCCUGUCACAUGAGGAUCACCCAUGUAGGCACAUGGAGAAGGCGUAGAAAUCA			60.9	7.22
UUAAAUCGAAACAUGAGGAUCACCCAUGUGUUGUGGUUAAUAUAGGAUAUGUGUAUACUUUUAUGACAGAAGGAUGAUAAUACU			15.5	12.6
GUAGAGUAAGGAUAUCAAGAAUAGGAUAGAAUGGUUAGAAUUGAGAAGGUACAUGAGGAUCACCCAUGUAAUGU	20.9	21		
GCUGUCGCAUGAGGAUAUGGUCAGCUUUGCUGACCAGAAGGCAUGUCAAUAGACAUGAGGAUCACCCAUGUAGUAAAGACGGCU			313	32.4
CCGACGAAAGUCGAACGAUGUAGCAGAAGGACAUGAGGAUCACCCAUGUCAGCUGUAACAGCCAUGUAGGAUAUGCUACAUCGG	4.44	5.53		
UAUAUAUAAUAUAUUAACAUGAGGAUCACCCAUGUCGCUAGACAGGAUAUAUUUAAUUUUUUUAAGUAGAAGGGUCAUAUAAUU			68.3	80.9
UCGAAACAGACAGGAUAUGCAGGGAGGUGCCGGUACAUGAGGAUCACCCAUGUAGAAGGGUCUCGAGUUGAACUUCAGUCAAAG	9.61	19.5		
CCGUUACAUGAGGAUCACCCAUGUGAGGAUAUGGUUCGGUACUGUCCUGUCGCGUACUCCAGAAGGCACGUGUC	33.5	34.8		
AGUGUCAUCGAGAAGGACACGGACAUGAGGAUCACCCAUGUUCCAUGUUGUAGGAUAUCGAUGAUACAGCUACGUUUCGUAGCA			5.01	4.5
AUAAAACAUGAGGAUCACCCAUGUCAGGAUAUACCAUUCCCAUGCCAGCAUUAAAAUGGUAGAAGGGACAUGGC	49.2	27.2		
AAAAAACAUGAGGAUCACCCAUGUGAGGAUAUGCGAAAAAAAAAAAAAAAAAAAAAAAGCAGAAGGCACAAAAA	43.9	60.8		
UGUCGGAGCAGAGGAUAUUACAUGAGGAUCACCCAUGUAUGAACCAAGAGCUGGAAACAGCAAUGUAAGAAGGCUGCUCCGACA	10.9	121		
GGAUUUGUUCCAAUUUCGGUGAGUAAGGAUAUGCAUGGCAUACAUGAGGAUCACCCAUGUUGUCGGCAGAAGGUGCCACAACGU			59.4	15.2
ACGUUAAAAGGAUAUACAUGAGGAUCACCCAUGUUGUUCGAACUGGUAAACCCUCUAUGUAGAAGGUUUGGCAC	23.5	50.1		
CCCGACCUGAAGUCGAUACGGAGGAGAAGGCGCCUCCUGGGUCCACAUGAGGAUCACCCAUGUGGCGAGGAUAUCCUCAGUUUU	11.8	73.7		
CCCGACUAGAAGUCGAUACGGAGGAGAAGGCGCCUCCUGGGUCCACAUGAGGAUCACCCAUGUGGCGAGGAUAUCCUCAGUUUU	10.9	96.6		

Sequence	apparent Kd [1] [nM]	apparent Kd [2] [nM]	apparent Kd [3] [nM]	apparent Kd [4] [nM]
GGUUGGCGAGGAUAUACAUGAGGAUCACCCAUGUGAGAGAUACUAGUGAGGUCGAUUGGUAGAAGGCGCUGACA	108	58.6		
UCCUUCUGUUGAGGAUAUGUAAGACAGCAGCUGCUAUGGCGGCACGCUGAUACAGAAGGCAACAUGAGGAUCACCCAUGUUCAA	20.4	73		
UGUCGGAGCAGAGGAUAUUACAUGAGGAUCACCCAUGUAUGGACCAAUAGCUGGAAACAGCAAUGUAAGAAGGCUGCUCCGACA	18.3	215		
ACAAGAUCAGGAUAUACAUGAGGAUCACCCAUGUUUAUCAAAAAAGGGCUUUCUUAAUGUAGAAGGGAUCUUGU	84.5	64.1		
CGUAUGUCAGGAUAUGCGCGCGAUCAUUACACUCGGAAUUGGCAGAAGGGACAUGAGGAUCACCCAUGUGGCCC	34.4	37.4		
UUUUUGUGAGGAUAUGGAAUAUCUUCUAUUUAUUAUUAAUUCCAGAAGGCACAUGAGGAUCACCCAUGUAUUUU	19.9	25.2		
AGAUAACAUGUAGGAUAUCGAGGCCUGAGGCCUCGAGAAGGACAUGAGGAUCACCCAUGUAGUUGUACCAUGGAAUCACGCACU	340	645		
CAAUUCCGAGGAUAUACAUGAGGAUCACCCAUGUCGGGCCUCAGCGUUUAGCGCCUCAGUAGAAGGCGGGUUUC	28.3	34.8		
CCGGAAACGGGUAGCUGACAUGAGGAUCACCCAUGUGAAUCUGAGGAUAUGGAUCCUAAUUGGAUCCAGAAGGCAGUCAGCUAC			615	61.4
ACAUGCAAGUAGAAGGACGGAUAUUUUGAUAACGUAGGAUAUACAGAAUCAUAUCCACAUGAUAACAUGAGGAUCACCCAUGUA	11.8	12.4		
UGUUGUAUUACAGGAUAUCUAUGAUUAUUAUUUAGAGAAGGGUAUUCACAUGAGGAUCACCCAUGUAUAUACGAGGAAGUUGUG			40.7	48.7
GUGAGAAUAGGAGGAUAUAUACAACAUGAGGAUCACCCAUGUACCCGUGUAGUAGAAGGUUUGUUUAUAUAUAAUAUUAUAUUU			20.2	18.7
CAGAAGUCAGGAUAUCCUGCUCGUCACUUGCGUGAUGAGUAGGAGAAGGGACAUGAGGAUCACCCAUGUAAAGC	53.8	65.2		
UGGUACUAGGGAGGAUAUGGGAAGAUACAUGAGGAUCACCCAUGUUUAAGAAUGCCGAGAGGCAACUAGAAGGCCCUAGUGCCU			432	19.2
CGCUGGAUCGAGAAGGCCAUGUGGGACGCGAGCAGUGAUGUUAGGACAUGGAGGAUAUCGAACAUGAGGAUCACCCAUGUAACC			438	25.5
AAACAUGUCCGAGGAUAUCUGGAAACAUUUUCAAGAGAAGGCGGACAUGAGGAUCACCCAUGUCUCUCCUCAUCAACCACAAAU	8.83	56.2		
UAAAGACAUGAGGAUCACCCAUGUGAGGAUAUCGGAGAUAACGGAACAUCAAGUUCGGCGAGAAGGCACAGGAA	53.9	58.1		
CUACGAACGAUAGGAUAUACUGAGGUUGAGUGGGUAGAAGGAUCGAUAGUGGAGAAGACAUGAGGAUCACCCAUGUUGUGGAUU			176	45.5
AGCGAACAGGCUAACAUGAGGAUCACCCAUGUGGACUCAUGGUAGGAUAUCGGGAAGGAGGAAACCGAGAAGGGCCGGUGAGCU			254	62.8
AAGGGUAGGCAGGAUAUCCAGGUCGACACCGCGGGAGAAGGGCUUACAUGAGGAUCACCCAUGUAGGGUGCGAU	177	129		
GAAAAACAUGAGGAUCACCCAUGUGUAAACAAGGGAGGAUAUACAAAGACGUAAGUCAAAGUAGAAGGCCUAAAAG			25	9.6
GCCUCACAUGAGGAUCACCCAUGUCAGGAUAUAGGAGGCGAUAGAAAUCCUACCGCCGCUAGAAGGGACUGGCA	39.8	91.2		
ACAAGAUCAGGAUAUACAUGAGGAUCACCCAUGUUUAUCCAAAAGGGACUUUCUUUAUGUAGAAGGGAUCUUGU	16.8	32.3		
UAAUUUUUAGUAAGGAUAUCGGUCCCAAGGGACAACGAGAAGGUACAUGAGGAUCACCCAUGUGAUUAAAGAAU	28.2	221		
UUUUUGUGAGGAUAUUAGUAGUAAAUAAAUAAAAUUAUUACUGAGAAGGCACAUGAGGAUCACCCAUGUUCCUU	14.8	68.1		
UUUUCGCGCGCAGGAUAUCCCAUGUGGUUCACACAUGAGGAUCACCCAUGUUUCACCCAUGUGCGGGAGAAGGGUGCGCGUUUC			368	189
AAGCUGCGCCAGAAGGGACCGACAUGAGGAUCACCCAUGUCCACAAGAGUCAGGAUAUGGCGUGGAGGCUCGUUCAAGUCCAGG			13.5	5.73
